Series [1] can be described thus: Solubility of lyophilized peptide in PBS or water. Format: physicochemical.
Series [2] concerns the target Aβ(1–40) fibril formation (Homo sapiens, UniProt P05067). The series can be described thus: Thioflavin T. The format is biochemical. The note with it: 28 μM Aβ, 1.4 μM peptide; PBSA, 37 °C, up to 48 h; three replicates. Put shortly:
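Aβ(1-40) stock in urea/glycine buffer, previously relyophilized from 50% acetonitrile. 28 µM Aβ incubated in PBSA at 37 °C alone or with 2.8, 1.4 or 0.28 µM test peptide. At 1 or 4, 24 and 48 h, aliquots mixed with 10 µM ThT in PBS. Excitation 440 nm, emission scanned 460–500 nm. Three serial spectra averaged, ThT/PBS background subtracted, 480 nm intensity compared.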

Series [3] concerns the target T1, Aβ(1–40) aggregates (Homo sapiens, UniProt P05067). The series can be described thus: Dynamic light scattering. The format is biochemical. The following applies: 28 μM Aβ, 1.4 μM peptide; 37 °C; 2 h; z-averaged hydrodynamic diameter; Aβ alone 400 nm after 2 h.
In series [4] the target is T1, Aβ(1–40) aggregates. As to the kind of experiment: Nanoparticle tracking analysis. The format is biochemical. The procedure, abridged:
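Aβ(1-40) stock prepared by dissolving in 50% acetonitrile, relyophilizing, and reconstituting in urea/glycine buffer at 12 mg/mL. Samples: 28 µM Aβ alone or with 1.4 µM test peptide, or peptide alone. Nanosight LM10, 405 nm laser, video capture started immediately. One 60-s video per time point over 2 h, room temperature, camera level 13. Buffers 0.02 µm-filtered. Number concentration taken from the instrument-defined scattering volume. Only particles above ~30 nm are detected.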

Another series addresses Aβ(1–40) fibrils (Homo sapiens, UniProt P05067). The series can be described thus: Transmission electron microscopy. The format is biochemical. The note with it: 28 μM Aβ + 1.4 μM peptide; 24 h at 37 °C; PBSA.

Non-standard residues stand in square brackets, D forms with d. Residues, ends and D or L forms follow the SMILES beside them. Some results are limits rather than exact numbers.

As a reminder, the solubility is the dissolved amount per volume that the medium holds. Read a low solubility as a poorly soluble substance.

T1 sequence (P05067 672-711 limits assumed): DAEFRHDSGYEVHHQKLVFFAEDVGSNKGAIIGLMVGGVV
Chain of Aβ(1–40) fibrils (P05067 672-711 limits assumed): as above
Chain of Aβ(1–40) fibril formation (P05067 672-711 limits assumed): as above

For the compound `CC[C@H](C)[C@@H]1NC(=O)[C@H]([C@@H](C)O)NC(=O)[C@H](Cc2ccc(O)cc2)NC(=O)[C@H](CCCNC(=N)N)NC(=O)[C@@H]2CCCN2C(=O)[C@H]2CCCN2C(=O)[C@H]([C@@H](C)O)NC(=O)[C@H](C(C)C)NC(=O)[C@H](C(C)C)NC(=O)[C@H](CCCCN)NC(=O)[C@H](CO)NC(=O)[C@H](CCC(N)=O)NC(=O)[C@H](CO)NC(=O)[C@H](Cc2ccc(O)cc2)NC(=O)[C@H](CO)NC(=O)[C@H](Cc2ccc(O)cc2)NC(=O)[C@@H]2CCCN2C(=O)[C@H](CO)NC(=O)[C@H](CC(C)C)NC(=O)[C@H](CC(C)C)NC(=O)[C@H](C)NC(=O)[C@H](C)NC1=O` [CG3] (cyclo(SKVVT[dP]PRYTIAALLSPYSYSQ)), the solubility in series [1] (aqueous buffer) is greater than 650 µg/mL; in series [1] (water) it was greater than 600 µM. In series [2], the “inhibition of ThT fluorescence at 20:1 Aβ/peptide” value is “partially inhibited”. Also, at Aβ(1–40) aggregates [3], the “effect on size and growth rate of Aβ aggregates (DLS)” value is “size and growth rate of Aβ aggregates increased”. The “particles from peptide alone (NTA)” value at Aβ(1–40) aggregates [4] (1.4 μM peptide in the absence of Aβ, detection limit ~30 nm, data not shown) was “no detectable particles above background”. For the same compound, the “initial particle number concentration relative to Aβ alone (NTA)” value on Aβ(1–40) aggregates [4] (28 μM Aβ, 1.4 μM peptide, PBSA, room temperature, shortly after mixing) is “about 2 fold”. Besides, the “mean hydrodynamic diameter of aggregates after 2 h (NTA)” value at Aβ(1–40) aggregates [4] (28 μM Aβ, 1.4 μM peptide, number-averaged) was ~ 400 nm. The “mean hydrodynamic diameter of aggregates shortly after mixing (NTA)” value at Aβ(1–40) aggregates [4] (28 μM Aβ, 1.4 μM peptide, number-averaged, Aβ alone ~80 nm) is reported as 120 nm. Further, the “Aβ aggregate morphology by TEM” value on Aβ(1–40) fibrils is reported as “still a large number of fibrils, but many appeared to be shorter”.

The values above are taken from publication PMC5051546 (ACS chemical neuroscience, 2016).
